# Measured values published in ChEMBL document CHEMBL1121929, “[(3-aryl-1,2-benzisoxazol-6-yl)oxy]acetic acids. A new diuretic series” (1982).
# Columns and labels:
# [1] = system: Canis familiaris; assay: Diuretic activity was measured after oral administration in conscious water loaded dogs at 20 mg/kg after 1 hr; type: functional, Canis lupus familiaris, Urine
# Method in brief: (§1)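 Male mongrel dogs (20–25 kg) were given 20 mL/kg tap water by gavage about 15 h before drug, with water ad libitum overnight. On the test day they received 4 mL/kg tap water hourly for 7 h, and the bladder was emptied at each interval. Drug was gavaged in the 4 mL/kg water load after the third urine sample, with Tween 80 added when it was poorly soluble. Urinary Na+ was measured by flame photometry as the mean excretory rate (μequiv/kg) per interval per animal. Each dog was its own control, using the hour before dosing.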
# [2] = system: Mus musculus; assay: The diuretic activity was measured after oral administration in saline loaded mice at 64 mg/kg after 5 hr; type: functional, Urine
# Method in brief: (§2)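 Mice were dosed orally with drug in 1% saline at 10 mL/kg, at 4 or 64 mg/kg, alongside a vehicle control. There were 10 mice per group, housed 5 per metabolic cage. Pooled urine was analysed for sodium by flame photometry and expressed as mean mequiv/kg/5 h.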
# [3] = system: Mus musculus; assay: The diuretic activity was measured after oral administration in saline loaded mice at 4 mg/kg after 5 hr; type: functional, Urine; method in brief: as §2
# [4] = system: Canis familiaris; assay: The diuretic activity of compound was measured after oral administration in conscious water loaded dogs at 5 mg/kg after 4 hr; Micro equiv of Na+/kg; type: functional, Canis lupus familiaris, Urine; method in brief: as §1
# [5] = system: Canis familiaris; assay: The diuretic activity of compound was measured after oral administration in conscious water loaded dogs at 5 mg/kg after 5h; Micro equiv of Na+/kg; type: functional, Canis lupus familiaris, Urine; method in brief: as §1
# [6] = system: Canis familiaris; assay: The diuretic activity of compound was measured after oral administration in conscious water loaded dogs at 5 mg/kg after 6 h; Micro equiv of Na+/kg; type: functional, Canis lupus familiaris, Urine; method in brief: as §1
# [7] = system: Canis familiaris; assay: The diuretic activity of compound was measured after oral administration in conscious water loaded dogs at 5 mg/kg after 7h; Micro equiv of Na+/kg; type: functional, Canis lupus familiaris, Urine; method in brief: as §1
# [8] = system: Canis familiaris; assay: The diuretic activity of compound was measured after oral administration in conscious water loaded dogs at 5 mg/kg after 1 hr; Micro equiv of Na+/kg; type: functional, Canis lupus familiaris, Urine; method in brief: as §1
# [9] = system: Canis familiaris; assay: The diuretic activity of compound was measured after oral administration in conscious water loaded dogs at 5 mg/kg after 2 hr; Micro equiv of Na+/kg; type: functional, Canis lupus familiaris, Urine; method in brief: as §1
# [10] = system: Canis familiaris; assay: The diuretic activity of compound was measured after oral administration in conscious water loaded dogs at 5 mg/kg after 3 hr; Micro equiv of Na+/kg; type: functional, Canis lupus familiaris, Urine; method in brief: as §1
Structure (SMILES),Oral diuretic activity [1],Oral diuretic activity [2],Oral diuretic activity [3],other results
Cc1cccc(-c2noc3c(Cl)c(OCC(=O)O)ccc23)c1C,219.9 u equiv of [Na+] kg-1 hr-1,0.02 m equiv [Na+] 5hr-1kg-1,–,–
Cc1ccc(-c2noc3c(Cl)c(OCC(=O)O)ccc23)o1,37.4 u equiv of [Na+] kg-1 hr-1,1.5 m equiv [Na+] 5hr-1kg-1,0.3 m equiv [Na+] 5hr-1kg-1,–
O=C(O)COc1ccc2c(-c3ccc(O)cc3F)noc2c1Cl,43.5 u equiv of [Na+] kg-1 hr-1,0.6 m equiv [Na+] 5hr-1kg-1,0.5 m equiv [Na+] 5hr-1kg-1,–
O=C(O)COc1ccc2c(-c3ccc(Cl)c(Cl)c3)noc2c1Cl,101.6 u equiv of [Na+] kg-1 hr-1,0.1 m equiv [Na+] 5hr-1kg-1,0.6 m equiv [Na+] 5hr-1kg-1,–
O=C(O)COc1ccc2c(-c3ccc(Cl)cc3)noc2c1Cl,41.2 u equiv of [Na+] kg-1 hr-1,0.5 m equiv [Na+] 5hr-1kg-1,0.5 m equiv [Na+] 5hr-1kg-1,–
O=C(O)COc1c(Cl)cc2c(-c3ccccc3F)noc2c1Cl,85.7 u equiv of [Na+] kg-1 hr-1,0.41 m equiv [Na+] 5hr-1kg-1,–,–
CCOC(=O)COc1ccc2c(-c3ccccc3F)noc2c1Cl,39.1 u equiv of [Na+] kg-1 hr-1,1.48 m equiv [Na+] 5hr-1kg-1,–,–
O=C(O)COc1ccc2c(-c3cccs3)noc2c1Cl,77.5 u equiv of [Na+] kg-1 hr-1,1 m equiv [Na+] 5hr-1kg-1,0.4 m equiv [Na+] 5hr-1kg-1,–
O=C(O)COc1cc(Cl)c2c(-c3ccccc3F)noc2c1,82.1 u equiv of [Na+] kg-1 hr-1,1.16 m equiv [Na+] 5hr-1kg-1,1.59 m equiv [Na+] 5hr-1kg-1,–
O=C(O)COc1ccc2c(-c3ccc4ccccc4c3)noc2c1Cl,53.3 u equiv of [Na+] kg-1 hr-1,1.1 m equiv [Na+] 5hr-1kg-1,1.2 m equiv [Na+] 5hr-1kg-1,–
Cc1ccccc1-c1noc2c(Cl)c(OCC(=O)O)ccc12,66.9 u equiv of [Na+] kg-1 hr-1,1.76 m equiv [Na+] 5hr-1kg-1,0.02 m equiv [Na+] 5hr-1kg-1,–
O=C(O)COc1ccc2c(-c3ccccc3F)noc2c1,33.6 u equiv of [Na+] kg-1 hr-1,2.89 m equiv [Na+] 5hr-1kg-1,–,–
O=C(O)COc1ccc(-c2noc3ccccc23)c(Cl)c1Cl,81.6 u equiv of [Na+] kg-1 hr-1,1.49 m equiv [Na+] 5hr-1kg-1,0.33 m equiv [Na+] 5hr-1kg-1,–
O=C(O)CSc1ccc2c(-c3ccccc3F)noc2c1Cl,328.4 u equiv of [Na+] kg-1 hr-1,4.67 m equiv [Na+] 5hr-1kg-1,1.37 m equiv [Na+] 5hr-1kg-1,–
O=C(O)COc1cc2onc(-c3ccccc3F)c2cc1Cl,49.8 u equiv of [Na+] kg-1 hr-1,0.2 m equiv [Na+] 5hr-1kg-1,0.6 m equiv [Na+] 5hr-1kg-1,–
O=C(O)COc1ccc2c(-c3ccccn3)noc2c1Cl,61.2 u equiv of [Na+] kg-1 hr-1,1 m equiv [Na+] 5hr-1kg-1,0.5 m equiv [Na+] 5hr-1kg-1,–
O=C(O)COc1ccc2c(-c3ccccc3F)noc2c1I,617.3 u equiv of [Na+] kg-1 hr-1,3.41 m equiv [Na+] 5hr-1kg-1,0.07 m equiv [Na+] 5hr-1kg-1,–
O=C(O)COc1ccc2c(-c3ccc(F)cc3)noc2c1Cl,178.7 u equiv of [Na+] kg-1 hr-1,0.4 m equiv [Na+] 5hr-1kg-1,0.4 m equiv [Na+] 5hr-1kg-1,–

Structure (SMILES),Oral diuretic activity [1],Oral diuretic activity [2],Oral diuretic activity [3],other results
O=C(O)COc1ccc2c(-c3ccc(Cl)cc3F)noc2c1Cl,156.2 u equiv of [Na+] kg-1 hr-1,1.4 m equiv [Na+] 5hr-1kg-1,1.8 m equiv [Na+] 5hr-1kg-1,–
O=C(O)COc1cc2onc(-c3ccccc3F)c2cc1Br,–,0.28 m equiv [Na+] 5hr-1kg-1,0.47 m equiv [Na+] 5hr-1kg-1,–
O=C(O)COc1ccc2c(-c3cccc(F)c3F)noc2c1Cl,80 u equiv of [Na+] kg-1 hr-1,5.8 m equiv [Na+] 5hr-1kg-1,–,–
O=C(O)COc1ccc2c(-c3ccco3)noc2c1Cl,199 u equiv of [Na+] kg-1 hr-1,0.6 m equiv [Na+] 5hr-1kg-1,–,–
O=C(O)COc1ccc2c(-c3ccccc3F)noc2c1Cl,1267.5 u equiv of [Na+] kg-1 hr-1,10 m equiv [Na+] 5hr-1kg-1,3.5 m equiv [Na+] 5hr-1kg-1,Oral diuretic activity [4]: 503.7 u equiv of [Na+] kg-1; Oral diuretic activity [5]: 458.2 u equiv of [Na+] kg-1; Oral diuretic activity [6]: 241.7 u equiv of [Na+] kg-1; Oral diuretic activity [7]: 146.2 u equiv of [Na+] kg-1; Oral diuretic activity [8]: 48.6 u equiv of [Na+] kg-1; Oral diuretic activity [9]: 499.4 u equiv of [Na+] kg-1; Oral diuretic activity [10]: 727 u equiv of [Na+] kg-1
O=C(O)COc1ccc2c(-c3ccccc3Cl)noc2c1Cl,48.2 u equiv of [Na+] kg-1 hr-1,9.1 m equiv [Na+] 5hr-1kg-1,0.6 m equiv [Na+] 5hr-1kg-1,–
O=C(O)COc1ccc2c(-c3ccoc3)noc2c1Cl,293 u equiv of [Na+] kg-1 hr-1,2.1 m equiv [Na+] 5hr-1kg-1,0.6 m equiv [Na+] 5hr-1kg-1,–
O=C(O)COc1ccc2c(-c3cc(F)ccc3F)noc2c1Cl,926.2 u equiv of [Na+] kg-1 hr-1,8.3 m equiv [Na+] 5hr-1kg-1,2.2 m equiv [Na+] 5hr-1kg-1,–
Cc1ccc(-c2noc3c(Cl)c(OCC(=O)O)ccc23)cc1,29.3 u equiv of [Na+] kg-1 hr-1,0.6 m equiv [Na+] 5hr-1kg-1,0.8 m equiv [Na+] 5hr-1kg-1,–
Cc1ccc(-c2noc3c(Cl)c(OCC(=O)O)ccc23)s1,122.4 u equiv of [Na+] kg-1 hr-1,0.5 m equiv [Na+] 5hr-1kg-1,–,–
O=C(O)COc1ccc2c(-c3ccc(F)cc3F)noc2c1Cl,41.7 u equiv of [Na+] kg-1 hr-1,0.9 m equiv [Na+] 5hr-1kg-1,0.7 m equiv [Na+] 5hr-1kg-1,–
O=C(O)COc1ccc2c(-c3cccc(F)c3)noc2c1Cl,50.6 u equiv of [Na+] kg-1 hr-1,0.81 m equiv [Na+] 5hr-1kg-1,0.75 m equiv [Na+] 5hr-1kg-1,–
Cc1ccsc1-c1noc2c(Cl)c(OCC(=O)O)ccc12,97.7 u equiv of [Na+] kg-1 hr-1,0.7 m equiv [Na+] 5hr-1kg-1,–,–
O=C(O)COc1c(Cl)c(Cl)c2c(-c3ccccc3F)noc2c1Cl,109 u equiv of [Na+] kg-1 hr-1,1.65 m equiv [Na+] 5hr-1kg-1,0.53 m equiv [Na+] 5hr-1kg-1,–
O=C(O)COc1ccc2c(-c3ccccc3)noc2c1Cl,47.5 u equiv of [Na+] kg-1 hr-1,1.7 m equiv [Na+] 5hr-1kg-1,0.8 m equiv [Na+] 5hr-1kg-1,–
O=C(O)COc1ccc2c(-c3c(F)cccc3F)noc2c1Cl,1081.4 u equiv of [Na+] kg-1 hr-1,10.4 m equiv [Na+] 5hr-1kg-1,5.3 m equiv [Na+] 5hr-1kg-1,Oral diuretic activity [4]: 431.8 u equiv of [Na+] kg-1; Oral diuretic activity [5]: 397 u equiv of [Na+] kg-1; Oral diuretic activity [6]: 342.6 u equiv of [Na+] kg-1; Oral diuretic activity [7]: 190 u equiv of [Na+] kg-1; Oral diuretic activity [8]: 108.4 u equiv of [Na+] kg-1; Oral diuretic activity [9]: 98.9 u equiv of [Na+] kg-1; Oral diuretic activity [10]: 257.2 u equiv of [Na+] kg-1
O=C(O)COc1ccc2c(-c3ccccc3F)noc2c1Br [BROCRINAT],1970.7 u equiv of [Na+] kg-1 hr-1,11.53 m equiv [Na+] 5hr-1kg-1,1.02 m equiv [Na+] 5hr-1kg-1,Oral diuretic activity [4]: 869 u equiv of [Na+] kg-1; Oral diuretic activity [5]: 503.3 u equiv of [Na+] kg-1; Oral diuretic activity [8]: 106.8 u equiv of [Na+] kg-1; Oral diuretic activity [9]: 1083 u equiv of [Na+] kg-1; Oral diuretic activity [10]: 1182.6 u equiv of [Na+] kg-1
O=C(O)COc1ccc(C(=O)c2cccs2)c(Cl)c1Cl [TICRYNAFEN],302.3 u equiv of [Na+] kg-1 hr-1,3.31 m equiv [Na+] 5hr-1kg-1,1.11 m equiv [Na+] 5hr-1kg-1,Oral diuretic activity [4]: 77.4 u equiv of [Na+] kg-1; Oral diuretic activity [5]: 36.5 u equiv of [Na+] kg-1; Oral diuretic activity [7]: 21.2 u equiv of [Na+] kg-1; Oral diuretic activity [8]: 127.5 u equiv of [Na+] kg-1
